Laboratory results reported in ChEMBL document CHEMBL1127529, “Antipsoriatic anthrones with modulated redox properties. 2. Novel derivatives of chrysarobin and isochrysarobin--antiproliferative activity and 5-lipoxygenase inhibition” (J Med Chem, 1994).

Experiments:
[1] = biological target: T1, Arachidonate 5-lipoxygenase (Bos taurus, UniProt Q9BEG3); assay: Inhibition of 5-lipoxygenase in bovine polymorphonuclear leukocytes; type: cell-based
T1 sequence (Q9BEG3 whole entry): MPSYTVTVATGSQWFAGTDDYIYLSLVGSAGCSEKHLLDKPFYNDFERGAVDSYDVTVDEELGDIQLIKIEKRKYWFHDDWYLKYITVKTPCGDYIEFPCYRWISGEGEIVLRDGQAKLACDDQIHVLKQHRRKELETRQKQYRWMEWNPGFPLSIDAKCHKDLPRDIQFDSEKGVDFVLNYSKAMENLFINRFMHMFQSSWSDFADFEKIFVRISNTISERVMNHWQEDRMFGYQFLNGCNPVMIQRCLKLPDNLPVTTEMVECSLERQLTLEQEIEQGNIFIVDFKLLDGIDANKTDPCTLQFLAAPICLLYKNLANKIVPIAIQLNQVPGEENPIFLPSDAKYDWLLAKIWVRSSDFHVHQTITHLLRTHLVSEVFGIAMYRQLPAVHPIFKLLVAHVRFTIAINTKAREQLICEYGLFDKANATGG
In short: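 Bovine PMNL (10^7 cells/mL) were stimulated with Ca-ionophore. Compound was preincubated for 15 min at 37 °C.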

[2] = Partition coefficient (logP) (HPLC); type: physicochemical; conditions: octanol/water
In short: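 Reversed-phase HPLC with MeOH/water/HOAc (77-23-0.1) as eluant, adjusted to pH 5.5 with concentrated NH3.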

HaCaT = assay: Antiproliferative activity against HaCaT cells; type: functional, cell-based; conditions: Homo sapiens
In short: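 HaCaT human keratinocytes were kept in DMEM with 10% FCS, penicillin and streptomycin at 37 °C under 8% CO2. After 48 h the cells were detached with trypsin/EDTA and counted by phase-contrast microscopy.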

Liposome = assay: Inhibition of 2,2'-azobis(2-aminopropane)hydrochloride (AAPH) induced lipid peroxidation in bovine brain phospholipid liposomes; type: functional, subcellular, Bos taurus
[3] = Deoxyribose degradation as a measure of hydroxy radical formation.; type: functional
In short: (§1)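 2-Deoxy-D-ribose (2 mM) was incubated with FeCl3 (0.1 mM) and compound (75 μM) in KH2PO4-KOH buffer pH 7.4 (30 mM) for 2 h at 37 °C with shaking. TBA-reactive material was read at 532 nm. Result is µmol malondialdehyde per mmol deoxyribose.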

[4] = Reducing activity against 2,2-diphenyl-1-picrylhydrazyl (DPPH) with equimolar compound; type: functional
In short: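 Test compound and DPPH, each 10⁻⁴ M in acetone/PBS (1-1 v/v), mixed 1 mL + 1 mL. DPPH reduction followed spectrophotometrically at 516 nm. Reciprocal DPPH concentration plotted against time gave straight lines, and second-order rate constants (M⁻¹ s⁻¹) were taken from the slopes. Values are means, N = 3-6. Highly reactive compounds gave approximate values only.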

[5] = Deoxyribose degradation assay as hydroxy radical formation; type: functional; in short: as §1

IC50 [1]	logP [2]	IC50 (Liposome)	SMILES	IC50 (HaCaT)	DD (uM of MDA mM-1) [3]	kDPPH [4]	DD (uM of MDA mM-1) [5]
> 30 µM	5.92		O=C1c2c(O)cccc2Cc2ccc(Cc3ccc(C(F)(F)F)cc3)c(O)c21	> 5000 nM	< 0.15	3.7 M⁻¹ s⁻¹	
> 30 µM	5.79		COc1ccc(Cc2ccc3c(c2O)C(=O)c2c(O)cccc2C3)cc1OC		< 0.15	> 100 M⁻¹ s⁻¹	
2 µM	3.88	4 µM	O=C1c2c(O)cccc2Cc2cc(Cc3ccc(O)c(O)c3)cc(O)c21	500 nM	0.41	> 100 M⁻¹ s⁻¹	
> 30 µM	5.14	40 µM	Cc1ccc(C(=O)c2cc(O)c3c(c2)Cc2cccc(O)c2C3=O)cc1		1.01	> 100 M⁻¹ s⁻¹	
> 30 µM	5.04		COc1ccc(Cc2ccc3c(c2O)C(=O)c2c(O)cccc2C3)c(OC)c1	> 5000 nM	< 0.15	> 100 M⁻¹ s⁻¹	
6 µM	5.64		COc1cc(CCCc2ccc3c(c2O)C(=O)c2c(O)cccc2C3)cc(OC)c1OC	2000 nM	< 0.15	> 100 M⁻¹ s⁻¹	
> 30 µM	6.35		O=C1c2c(O)cccc2Cc2ccc(Cc3cccc(Oc4ccccc4)c3)c(O)c21		< 0.15	6.4 M⁻¹ s⁻¹	
0.9 µM	3.33	7 µM	O=C1c2c(O)cccc2Cc2ccc(Cc3cc(O)ccc3O)c(O)c21	700 nM	1.46	> 100 M⁻¹ s⁻¹	
> 30 µM	5.62		COc1ccc(Cc2ccc3c(c2O)C(=O)c2c(O)cccc2C3)cc1		< 0.25	11.3 M⁻¹ s⁻¹	
30 µM	6.46		COc1ccc(CCCc2ccc3c(c2O)C(=O)c2c(O)cccc2C3)cc1	> 5000 nM	< 0.15	14 M⁻¹ s⁻¹	
> 30 µM	4.83	40 µM	O=C(c1ccccc1)c1cc(O)c2c(c1)Cc1cccc(O)c1C2=O		1.97	> 100 M⁻¹ s⁻¹	
		> 50 µM	COc1c(OC)c(OC(C)=O)c2cc(Cl)ccc2c1OC(C)=O [LONAPALENE]	3200 nM			< 0.15
7 µM	3.67	16 µM	O=C1c2c(O)cccc2Cc2cc(Cc3ccc(O)cc3O)cc(O)c21	500 nM		39.3 M⁻¹ s⁻¹	3.26

The next lines start with the compound.

SMILES	IC50 [1]	logP [2]	IC50 (Liposome)	IC50 (HaCaT)	DD (uM of MDA mM-1) [3]	kDPPH [4]	DD (uM of MDA mM-1) [5]
O=C(c1ccccc1)c1ccc2c(c1O)C(=O)c1c(O)cccc1C2	18 µM	4.47	43 µM	1600 nM	2.68	> 100 M⁻¹ s⁻¹	
O=C(O)c1ccc(Cc2ccc3c(c2O)C(=O)c2c(O)cccc2C3)cc1		4.1	62 µM		< 0.25	9.9 M⁻¹ s⁻¹	
COC(=O)c1ccc(Cc2ccc3c(c2O)C(=O)c2c(O)cccc2C3)cc1	> 30 µM	5.34			< 0.25	10.4 M⁻¹ s⁻¹	
COc1ccc(Cc2cc(O)c3c(c2)Cc2cccc(O)c2C3=O)c(OC)c1	> 30 µM	5.34	> 200 µM	400 nM	0.32	10.3 M⁻¹ s⁻¹	
O=C1c2c(O)cccc2Cc2ccc(Cc3ccccc3)c(O)c21	> 30 µM	5.61	98 µM	> 5000 nM	< 0.25	11.2 M⁻¹ s⁻¹	
O=C1c2c(O)cccc2Cc2ccc(Cc3ccc(O)cc3)c(O)c21	7 µM	4.66	43 µM	800 nM	0.38	> 100 M⁻¹ s⁻¹	
O=C1c2c(O)cccc2Cc2ccc(Cc3ccc(O)cc3O)c(O)c21	5 µM	3.68	16 µM	1500 nM	0.34	> 100 M⁻¹ s⁻¹	
O=C1c2c(O)cccc2Cc2cc(Cc3cc(O)ccc3O)cc(O)c21		3.2	3 µM	400 nM	1.74	> 100 M⁻¹ s⁻¹	
O=C1c2c(O)cccc2Cc2ccc(Cc3ccccc3O)c(O)c21	5 µM	4.67	25 µM	700 nM	0.35	> 100 M⁻¹ s⁻¹	
O=C(O)c1ccccc1Cc1ccc2c(c1O)C(=O)c1c(O)cccc1C2	4 µM	4.48	42 µM	> 5000 nM	1.2	16.9 M⁻¹ s⁻¹	
Cc1ccc(Cc2ccc3c(c2O)C(=O)c2c(O)cccc2C3)cc1	> 30 µM	6.04				8.5 M⁻¹ s⁻¹	< 0.25
CC(Cc1ccc(O)c(O)c1)C(C)Cc1ccc(O)c(O)c1 (stereo unspecified) [NORDIHYDROGUAIARETIC ACID]			2 µM				
O=C1c2c(O)cccc2Cc2ccc(CCCc3cc(O)c(O)c(O)c3)c(O)c21	0.6 µM	3.96	5 µM	500 nM	2.97	> 100 M⁻¹ s⁻¹	
COc1ccc(OC)c(Cc2cc(O)c3c(c2)Cc2cccc(O)c2C3=O)c1	> 30 µM	5.17		200 nM	0.51	14.8 M⁻¹ s⁻¹	
COC(=O)c1ccccc1Cc1ccc2c(c1O)C(=O)c1c(O)cccc1C2	> 30 µM	5.24			< 0.15	11.4 M⁻¹ s⁻¹	
COc1ccccc1Cc1ccc2c(c1O)C(=O)c1c(O)cccc1C2	> 30 µM	5.62			< 0.25	12 M⁻¹ s⁻¹	
O=C1c2c(O)cccc2Cc2ccc(CCCc3ccccc3)c(O)c21	11 µM	6.44	67 µM	> 5000 nM	0.56	11.1 M⁻¹ s⁻¹	
O=C1c2c(O)cccc2Cc2ccc(Cc3ccc(Cl)cc3)c(O)c21	> 30 µM	5.98	150 µM		< 0.15	19.3 M⁻¹ s⁻¹	
O=C1c2c(O)cccc2Cc2ccc(CCCCc3ccccc3)c(O)c21	> 30 µM	6.81	112 µM		< 0.15	10.4 M⁻¹ s⁻¹	
COc1ccc(Cc2cc(O)c3c(c2)Cc2cccc(O)c2C3=O)cc1	> 30 µM	5.3	33 µM	300 nM	< 0.15	11.2 M⁻¹ s⁻¹	
O=C1c2c(O)cccc2Cc2ccc(CCCc3ccc(O)cc3)c(O)c21	2 µM	5.27	50 µM	400 nM	< 0.15	> 100 M⁻¹ s⁻¹	
O=C1c2c(O)cccc2Cc2ccc(CCc3ccccc3)c(O)c21	> 30 µM	6.23	110 µM		< 0.15	16.1 M⁻¹ s⁻¹	
O=C1c2c(O)cccc2Cc2ccc(Cc3ccc(O)c(O)c3)c(O)c21	4 µM	4.01		400 nM	1.82	> 100 M⁻¹ s⁻¹	
COc1ccc(OC)c(Cc2ccc3c(c2O)C(=O)c2c(O)cccc2C3)c1	> 30 µM	5.72	> 200 µM		< 0.15	> 100 M⁻¹ s⁻¹	
O=C1c2c(O)cccc2Cc2cc(Cc3ccccc3)cc(O)c21	> 30 µM	5.29	64 µM		< 0.25	18.1 M⁻¹ s⁻¹	
COc1ccc(C(=O)c2cc(O)c3c(c2)Cc2cccc(O)c2C3=O)cc1	> 30 µM	4.83		1700 nM	0.98	> 100 M⁻¹ s⁻¹	
O=C1c2c(O)cccc2Cc2cc(Cc3ccc(O)cc3)cc(O)c21	> 30 µM	4.52	14 µM	400 nM		12.6 M⁻¹ s⁻¹	0.27
